From ChEMBL document CHEMBL1145483, “A Candida albicans petite mutant strain with uncoupled oxidative phosphorylation overexpresses MDR1 and has diminished susceptibility to fluconazole and voriconazole” (2007)
≈ marks a conversion by molar mass, not a printed value.

How the values were obtained:
Type in all cases: functional
Candida albicans [1] = assay: Antimicrobial activity against Candida albicans P5 after 24 hrs by broth macrodilution method; conditions: P5, 24 h
Outline: (§1)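 MICs were determined by standard broth macrodilution following the NCCLS M27-A yeast reference method, with readings at 24 h and 48 h. Strains were parental SC5314 and P5, a petite mutant with uncoupled oxidative phosphorylation recovered from SC5314 after serial passage through mouse spleens.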

Candida albicans [2] = assay: Antimicrobial activity against Candida albicans SC5314 after 24 hrs by broth macrodilution method; conditions: SC5314, 24 h; outline: as §1
Candida albicans [3] = assay: Antimicrobial activity against Candida albicans P5 after 48 hrs by broth macrodilution method; conditions: P5, 48 h; outline: as §1
Candida albicans [4] = assay: Antimicrobial activity against Candida albicans SC5314 after 48 hrs by broth macrodilution method; conditions: SC5314, 48 h; outline: as §1
Candida albicans [5] = assay: Ratio of MIC for Candida albicans P5 mutant to MIC for Candida albicans SC5314
Outline: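 The ratio is the P5 MIC divided by the SC5314 MIC, with both MICs obtained by standard broth macrodilution (NCCLS M27-A yeast reference method) and read at 24 h and 48 h. P5 is a petite mutant of SC5314 with uncoupled oxidative phosphorylation.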

Compound	MIC (Candida albicans [1])	MIC (Candida albicans [2])	MIC (Candida albicans [3])	MIC (Candida albicans [4])	Ratio (Candida albicans [5])
C[C@@H]1[C@H](O)[C@@H](C)/C=C/C=C/C=C/C=C/C=C/C=C/C=C/[C@H](O[C@@H]2O[C@H](C)[C@@H](O)[C@H](N)[C@@H]2O)C[C@@H]2O[C@](O)(C[C@@H](O)C[C@@H](O)[C@H](O)CC[C@@H](O)C[C@@H](O)CC(=O)O[C@H]1C)C[C@H](O)[C@H]2C(=O)O [AMPHOTERICIN B]	0.06 µg/mL (≈ 0.0649 µM)	0.06 µg/mL (≈ 0.0649 µM)	0.125 µg/mL (≈ 0.135 µM)	0.125 µg/mL (≈ 0.135 µM)	–
CCCCNC(=O)n1c(NC(=O)OC)nc2ccccc21 [BENOMYL]	20 µg/mL (≈ 68.9 µM)	20 µg/mL (≈ 68.9 µM)	20 µg/mL (≈ 68.9 µM)	20 µg/mL (≈ 68.9 µM)	–
C[C@H]1CCC/C=C/[C@@H]2C[C@H](O)C[C@H]2[C@H](O)/C=C/C(=O)O1 [BREFELDIN A]	16 µg/mL (≈ 57.1 µM)	4 µg/mL (≈ 14.3 µM)	32 µg/mL (≈ 114 µM)	8 µg/mL (≈ 28.5 µM)	–
C/C=C/C/C=C/CCC(=O)[C@H]1O[C@H]1C(N)=O [CERULENIN]	4 µg/mL (≈ 17.9 µM)	2 µg/mL (≈ 8.96 µM)	8 µg/mL (≈ 35.8 µM)	2 µg/mL (≈ 8.96 µM)	–
C[C@@H]1C[C@@H]([C@H](O)CC2CC(=O)NC(=O)C2)C(=O)[C@@H](C)C1 [CYCLOHEXIMIDE]	400 µg/mL (≈ 1420 µM)	400 µg/mL (≈ 1420 µM)	800 µg/mL (≈ 2840 µM)	400 µg/mL (≈ 1420 µM)	–
OC(Cn1cncn1)(Cn1cncn1)c1ccc(F)cc1F [FLUCONAZOLE]	1 µg/mL (≈ 3.27 µM)	0.125 µg/mL (≈ 0.408 µM)	1 µg/mL (≈ 3.27 µM)	0.125 µg/mL (≈ 0.408 µM)	8
CN(C)c1ccc(C(=C2C=CC(=[N+](C)C)C=C2)c2ccc(N(C)C)cc2)cc1.[Cl-] [GENTIAN VIOLET]	0.2 µg/mL	0.2 µg/mL	0.4 µg/mL	0.4 µg/mL	–
CCC(C)n1ncn(-c2ccc(N3CCN(c4ccc(OC[C@H]5CO[C@](Cn6cncn6)(c6ccc(Cl)cc6Cl)O5)cc4)CC3)cc2)c1=O (stereo not given in full) [ITRACONAZOLE]	0.016 µg/mL (≈ 0.0227 µM)	0.016 µg/mL (≈ 0.0227 µM)	0.016 µg/mL (≈ 0.0227 µM)	0.016 µg/mL (≈ 0.0227 µM)	–
CC(=O)N1CCN(c2ccc(OC[C@H]3CO[C@](Cn4ccnc4)(c4ccc(Cl)cc4Cl)O3)cc2)CC1 [KETOCONAZOLE]	0.064 µg/mL (≈ 0.12 µM)	0.064 µg/mL (≈ 0.12 µM)	0.064 µg/mL (≈ 0.12 µM)	0.064 µg/mL (≈ 0.12 µM)	–
CC/N=c1\cc2oc3cc(NCC)c(C)cc3c(-c3ccccc3C(=O)OCC)c-2cc1C.Cl [RHODAMINE 6G HYDROCHLORIDE]	8 µg/mL	8 µg/mL	8 µg/mL	8 µg/mL	–
Cc1cc(C)nc(NC(=O)NS(=O)(=O)c2ccccc2C(=O)O)n1 [SULFOMETURON]	10 µg/mL (≈ 28.5 µM)	10 µg/mL (≈ 28.5 µM)	10 µg/mL (≈ 28.5 µM)	10 µg/mL (≈ 28.5 µM)	–
C[C@@H](c1ncncc1F)[C@](O)(Cn1cncn1)c1ccc(F)cc1F [VORICONAZOLE]	0.032 µg/mL (≈ 0.0916 µM)	0.004 µg/mL (≈ 0.0115 µM)	0.032 µg/mL (≈ 0.0916 µM)	0.004 µg/mL (≈ 0.0115 µM)	8
